ChEMBL document CHEMBL5154918, “Synthesis and Biological Characterization of a Series of 2-Sulfonamidebenzamides as Allosteric Modulators of MrgX1” (ACS Med Chem Lett, 2022)

How the values were obtained:
[1] = molecular target: T1, Mas-related G-protein coupled receptor member X1 (Homo sapiens, UniProt Q96LB2); assay: Positive allosteric modulator activity at human MRGPRX1 expressed in HEK293 cells assessed as maximal efficacy at 5 uM in presence of BAM8-22 by Fluo4-dye based FLIPR assay relative to control; format: cell-based
[2] = molecular target: T1, Mas-related G-protein coupled receptor member X1; assay: Positive allosteric modulator activity at human MRGPRX1 expressed in HEK293 cells in presence of BAM8-22 by Fluo4-dye based FLIPR assay; format: cell-based
Method in brief: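 HEK293 cells expressing MrgX1. Compounds tested in the presence of 10 nM BAM8-22. Emax normalized to control compound ML382; mean ± SEM of n = 2 experiments.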

[3] = Microsomal stability in mouse liver microsomes assessed as intrinsic clearance; format: ADME, Microsome; conditions: read-out: CLH
Method in brief: (§1)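 Intrinsic clearance measured in human and mouse liver microsomes. Hepatic clearance predicted from it with the well-stirred organ CL model, binding terms excluded.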

[4] = Plasma protein binding in human assessed as unbound fraction; format: ADME, cell-free; conditions: read-out: PPB
Method in brief: (§2)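 Equilibrium dialysis in human and mouse plasma; results expressed as […] fraction unbound.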

[5] = Microsomal stability in human liver microsomes assessed as intrinsic clearance; format: ADME, Microsome; conditions: read-out: CLH; method in brief: as §1
[6] = Plasma protein binding in mouse assessed as unbound fraction; format: ADME, cell-free; conditions: read-out: PPB; method in brief: as §2
[7] = molecular target: Translocator protein (Homo sapiens, UniProt P30536); assay: Binding affinity to peripheral benzodiazepine receptor (unknown origin)
[8] = Cmax in mouse at 2 mg/kg, ip administered as discrete dose; format: ADME, organism-based; set-up: dose 2 mg/kg, route ip; conditions: in vivo
Method in brief: (§3)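 Discrete (single-compound) mouse PK, dosed IP at 2 mg/kg in 10% DMSO/10% cremophor EL/30% PEG400/50% water. Plasma and brain concentrations measured; brain:plasma ratio reported.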

[9] = Drug concentration in Sprague-Dawley rat plasma at 0.25 mg/kg measured up to 48.25 hrs; format: ADME, organism-based
Method in brief: (§4)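 Brain sampled on Day 2 at 0.25 h, with matching plasma, after a 0.25 mg/kg IV cassette dose (5-in-1) in male Sprague–Dawley rats. Vehicle was DMSO:PEG400:EtOH:Saline (5:48:10:37). Kp is total brain/plasma concentration ratio.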

[10] = AUC in Sprague-Dawley rat at 0.25 mg/kg, iv bolus injection administered as cassette dose; format: ADME, organism-based; set-up: dose 0.25 mg/kg, route iv; conditions: in vivo
Method in brief: (§5)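 Male Sprague–Dawley rats, 5-in-1 cassette, 0.25 mg/kg IV of each test article in DMSO:PEG400:EtOH:Saline (5:48:10:37). Plasma sampled at 0.0833, 0.25, 0.5, 1, 3, 4, 8 and 24 h, plus Day 2 at 0.25 h post dose.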

[11] = Half life in Sprague-Dawley rat at 0.25 mg/kg, iv bolus injection administered as cassette dose; format: ADME, organism-based; conditions: in vivo; method in brief: as §5
[12] = AUC in mouse at 2 mg/kg, ip administered as discrete dose; format: ADME, organism-based; set-up: dose 2 mg/kg, route ip; conditions: in vivo; method in brief: as §3
[13] = Ratio of drug concentration in brain to plasma in mouse at 2 mg/kg, ip administered as discrete dose; format: ADME, organism-based; conditions: brain and plasma, read-out: BPR; method in brief: as §3
[14] = Tmax in mouse at 2 mg/kg, ip administered as discrete dose; format: ADME, organism-based; conditions: in vivo; method in brief: as §3
[15] = Ratio of drug concentration in brain to plasma in Sprague-Dawley rat at 0.25 mg/kg measured after 15 mins; format: ADME, organism-based; conditions: brain and plasma; method in brief: as §4
[16] = Drug concentration in Sprague-Dawley rat brain at 0.25 mg/kg measured up to 48.25 hrs; format: ADME, organism-based; conditions: read-out: Ct; method in brief: as §4
[17] = Half life in mouse at 2 mg/kg, ip administered as discrete dose; format: ADME, organism-based; conditions: in vivo; method in brief: as §3
[18] = Clearance in Sprague-Dawley rat at 0.25 mg/kg, iv bolus injection administered as cassette dose; format: ADME, organism-based; conditions: in vivo; method in brief: as §5
[19] = Volume of distribution at steady state in Sprague-Dawley rat at 0.25 mg/kg, iv bolus injection administered as cassette dose; format: ADME, organism-based; conditions: in vivo, read-out: Vdss; method in brief: as §5
[20] = filed as positive allosteric modulator

T1 sequence (Q96LB2 whole entry): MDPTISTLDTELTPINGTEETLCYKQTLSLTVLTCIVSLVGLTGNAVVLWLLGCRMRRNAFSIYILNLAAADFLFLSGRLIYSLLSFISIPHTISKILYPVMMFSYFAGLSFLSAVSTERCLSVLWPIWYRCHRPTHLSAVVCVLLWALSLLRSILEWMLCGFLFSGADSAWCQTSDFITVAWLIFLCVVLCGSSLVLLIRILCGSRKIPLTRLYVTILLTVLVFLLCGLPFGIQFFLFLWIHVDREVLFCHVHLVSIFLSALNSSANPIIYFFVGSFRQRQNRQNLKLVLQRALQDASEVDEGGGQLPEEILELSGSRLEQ
Translocator protein, sequence (P30536 whole entry): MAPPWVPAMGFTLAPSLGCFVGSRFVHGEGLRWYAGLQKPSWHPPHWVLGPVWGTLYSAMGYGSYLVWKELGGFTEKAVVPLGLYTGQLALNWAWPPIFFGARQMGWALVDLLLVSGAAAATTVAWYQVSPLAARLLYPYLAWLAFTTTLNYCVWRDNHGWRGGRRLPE

SMILES	Emax [1] [%]	EC50 [2] [nM]	Emax [1, 20] [%]	further results
CCOc1ccccc1Nc1nn(S(=O)(=O)C2CC2)c2ccccc12	-5.7	–	–	–
CCOc1ccccc1Nc1nn(S(=O)(=O)C2CC2)c2ncccc12	-11.7	–	–	–
O=C(Nc1ccccc1OCC(F)(F)F)c1ccc(F)cc1NS(=O)(=O)C1CC1	29.1	–	–	–
CCOc1ccccc1NC(=O)c1ccc2ccccc2c1NS(=O)(=O)C1CC1	8.9	–	–	–
CCOc1ccc(F)cc1NC(=O)c1cc(Cl)ccc1NS(=O)(=O)CC	–	206	118	–
COc1ccccc1N(C)C(=O)c1ccccc1NS(=O)(=O)C1CC1	-11.9	–	–	–
CCOc1ccccc1NC(=O)c1cccc(NS(=O)(=O)C2CC2)c1	-44.4	–	–	–
O=C(Nc1ccccc1OCC(F)(F)F)c1cc(F)ccc1NS(=O)(=O)C1CC1	–	–	59.8	–
CCOc1ccccc1-c1nnc(-c2ccccc2NS(=O)(=O)C2CC2)o1	6.7	–	–	–
Cc1ccc(NS(=O)(=O)C2CC2)c(C(=O)Nc2ccccc2OCC(F)(F)F)c1	–	369	89.9	–
CCOc1ccc(F)cc1NC(=O)c1cc(C)ccc1NS(=O)(=O)CC	–	80	128	CLint scaled [3]: 1000 mL/min/kg; fraction unbound [4]: 0.003; CLint scaled [5]: 69.3 mL/min/kg; fraction unbound [6]: 0.014
CCOc1ccccc1NC(=O)c1cc(F)ccc1NS(=O)(=O)CC	–	98	107	CLint scaled [3]: 269 mL/min/kg; fraction unbound [4]: 0.002; CLint scaled [5]: 36 mL/min/kg; fraction unbound [6]: 0.041
CCS(=O)(=O)Nc1ccc(C)cc1C(=O)Nc1ccccc1OCC(F)(F)F	–	–	58.4	–
O=C(Nc1ccccc1OCC(F)(F)F)c1cc(Cl)ccc1NS(=O)(=O)C1CC1	–	915	103	–
CCS(=O)(=O)Nc1ccccc1C(=O)Nc1ccc(F)cc1OCC(F)(F)F	–	1400	91.4	CLint scaled [3]: 1210 mL/min/kg; fraction unbound [4]: 0.005; CLint scaled [5]: 80 mL/min/kg; fraction unbound [6]: 0.021
CCS(=O)(=O)Nc1ccc(Cl)cc1C(=O)Nc1ccccc1OCC(F)(F)F	–	366	89.5	–
CCOc1ccc(F)cc1NC(=O)c1cc(F)ccc1NS(=O)(=O)C1CC1	–	13	127	CLint scaled [3]: 980 mL/min/kg; Ki [7]: 71 nM; Cmax [8]: 1280 ng/mL; concentration at 48.25 h [9]: 297 ng/mL; fraction unbound [4]: 0.002; AUC [10]: 304 ng·h/mL; half-life [11]: 24.6 min; AUC [12]: 426 ng·h/mL; Kp [13]: 0.2; Tmax [14]: 10.2 min; CLint scaled [5]: 59.4 mL/min/kg; Kp at 0.25 h [15]: 0.19; concentration at 48.25 h [16]: 55.9 ng/g; half-life [17]: 7.2 min; clearance [18]: 14.1 mL/min/kg; Vd [19]: 0.34 L/kg; fraction unbound [6]: 0.011
CCOc1ccc(F)cc1NC(=O)c1cc(F)ccc1NS(=O)(=O)CC	–	31	136	CLint scaled [3]: 1240 mL/min/kg; fraction unbound [4]: 0.002; CLint scaled [5]: 69.1 mL/min/kg; fraction unbound [6]: 0.001
CCS(=O)(=O)Nc1ccc(F)cc1C(=O)Nc1ccccc1OCC(F)(F)F	–	435	100	–
CCOc1ccccc1NC(=O)c1cc(Cl)ccc1NS(=O)(=O)CC	–	407	89.2	–
CCOc1ccccc1NC(=O)c1ccc(NS(=O)(=O)C2CC2)cc1	–	–	70.6	–
CCOc1ccccc1NC(=O)c1cc(C)ccc1NS(=O)(=O)CC	–	217	108	–
CCOc1ccc(F)cc1NC(=O)c1ccccc1NS(=O)(=O)CC	–	285	74	–
CCOC1CCCCC1NC(=O)c1ccccc1NS(=O)(=O)C1CC1 (configuration not stated)	24.2	–	–	–
CCOc1ccccc1-c1nnc(-c2ccccc2NS(=O)(=O)C2CC2)[nH]1	7.5	–	–	–
CCOc1ccccc1NC(=O)c1cc2ccccc2cc1NS(=O)(=O)C1CC1	29.7	–	–	–
CCOc1ccccc1Nc1nn(S(=O)(=O)C2CC2)c2cccnc12	1.9	–	–	–
CCOc1ccc(F)cc1NC(=O)c1cc(Cl)ccc1NS(=O)(=O)C1CC1	–	55	104	CLint scaled [3]: > 2400 mL/min/kg; fraction unbound [4]: 0.001; CLint scaled [5]: 138 mL/min/kg; fraction unbound [6]: 0.003
CCOc1cccc2nc(-c3ccccc3NS(=O)(=O)C3CC3)[nH]c12	23.8	–	–	–

Continued, in another order:

Emax [1] [%]	EC50 [2] [nM]	Emax [1, 20] [%]	SMILES	further results
12.1	–	–	CCOc1ccccc1NC(=O)c1ccncc1NS(=O)(=O)C1CC1	–
–	1360	61.5	O=C(Nc1ccccc1OCC1CC1)c1ccccc1NS(=O)(=O)C1CC1	–
–	3140	80.1	O=C(Nc1ccccc1OC1CCCC1)c1ccccc1NS(=O)(=O)C1CC1	–
–	124	100	CCOc1ccccc1NC(=O)c1ccccc1NS(=O)(=O)C1CC1	CLint scaled [3]: 1060 mL/min/kg; fraction unbound [4]: 0.004; CLint scaled [5]: 61.9 mL/min/kg; fraction unbound [6]: 0.017
2.1	–	–	O=C(Nc1ccc2c(c1)OCCO2)c1ccccc1NS(=O)(=O)C1CC1	–
–	54	110	CCOc1ccccc1NC(=O)c1cc(Cl)ccc1NS(=O)(=O)C1CC1	CLint scaled [3]: 1470 mL/min/kg; fraction unbound [4]: 0.001; CLint scaled [5]: 130 mL/min/kg; fraction unbound [6]: 0.001
36.1	–	–	CCOc1ccccc1NC(=O)c1ccc(Cl)cc1NS(=O)(=O)C1CC1	–
-15.6	–	–	COc1ccc(NC(=O)c2ccccc2NS(=O)(=O)C2CC2)cc1	–
–	860	67.6	CCOc1ccccc1NC(=O)c1ccc(F)cc1NS(=O)(=O)C1CC1	–
–	1090	73.2	CCOc1ccc(NC(=O)c2ccccc2NS(=O)(=O)C2CC2)c(OCC)c1	–
–	2830	83.1	CC(C)Oc1ccccc1NC(=O)c1ccccc1NS(=O)(=O)C1CC1	–
3.2	–	–	CCOc1ccccc1NC(=O)c1ccc(C)cc1NS(=O)(=O)C1CC1	–
–	502	95	O=C(Nc1ccccc1OCC(F)(F)F)c1ccccc1NS(=O)(=O)C1CC1	CLint scaled [3]: 979 mL/min/kg; fraction unbound [4]: 0.004; CLint scaled [5]: 40.2 mL/min/kg; fraction unbound [6]: 0.022
–	103	104	CCOc1ccccc1NC(=O)c1cc(C)ccc1NS(=O)(=O)C1CC1	CLint scaled [3]: 410 mL/min/kg; fraction unbound [4]: 0.003; CLint scaled [5]: 75.1 mL/min/kg; fraction unbound [6]: 0.043
12.7	–	–	CCOc1ccccc1CNC(=O)c1ccccc1NS(=O)(=O)C1CC1	–
14.6	–	–	O=C(Nc1cccc2c1OC(F)(F)O2)c1ccccc1NS(=O)(=O)C1CC1	–
6.8	–	–	O=C(c1ccccc1NS(=O)(=O)C1CC1)N1CCCc2ccccc21	–
–	1040	66.3	Cc1cc2cccc(NC(=O)c3ccccc3NS(=O)(=O)C3CC3)c2o1	CLint scaled [3]: 1460 mL/min/kg; fraction unbound [4]: < 0.003; CLint scaled [5]: 74.9 mL/min/kg; fraction unbound [6]: 0.026
20.7	–	–	COCCOc1ccccc1NC(=O)c1ccccc1NS(=O)(=O)C1CC1	–
-10.5	–	–	CCOc1cc(F)ccc1NC(=O)c1ccccc1NS(=O)(=O)C1CC1	–
-25.6	–	–	CC1(C)Oc2cccc(NC(=O)c3ccccc3NS(=O)(=O)C3CC3)c2O1	–
–	506	80.8	CCCOc1ccccc1NC(=O)c1ccccc1NS(=O)(=O)C1CC1	CLint scaled [3]: 4890 mL/min/kg; fraction unbound [4]: < 0.003; CLint scaled [5]: 116 mL/min/kg; fraction unbound [6]: 0.015
0.1	–	–	CCOc1ccccc1NC(=O)c1ncccc1NS(=O)(=O)C1CC1	–
1.6	–	–	CCOc1cccnc1NC(=O)c1ccccc1NS(=O)(=O)C1CC1	–
–	14200	53.4	O=C(Nc1cccc2occc12)c1ccccc1NS(=O)(=O)C1CC1	–
27	–	–	O=C(Nc1cccc2c1OCCC2)c1ccccc1NS(=O)(=O)C1CC1	–
2.7	–	–	O=C(c1ccccc1NS(=O)(=O)C1CC1)N1CCOc2ccccc21	–
–	173	102	CCOc1ccccc1NC(=O)c1cc(F)ccc1NS(=O)(=O)C1CC1	CLint scaled [3]: 383 mL/min/kg; fraction unbound [4]: 0.004; CLint scaled [5]: 45.4 mL/min/kg; fraction unbound [6]: 0.041
7.4	–	–	O=C(Nc1cccc2c1OCO2)c1ccccc1NS(=O)(=O)C1CC1	–
37.9	9010	–	O=C(Nc1cccc2c1OCCO2)c1ccccc1NS(=O)(=O)C1CC1	–
